An excerpt weighted towards active compounds, which were near 5.7% of everything screened.
T cruzi repl: T. cruzi replication inhibition. T. cruzi beta-gal in NIH3T3, luminescence, 90 h. inhibition, % (test concentration not listed). actives 1.4% (n = 300,000);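 active = mean inhibition across valid replicates above about 55%, limit read from the data; inconclusive = mean below that limit but half or more replicates reach it; inactive = mean below it, under half of replicates reach it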;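 note: signal also drops with host cell toxicity which is not excluded here; higher percent means less beta-gal luminescence so fewer parasites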
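Assay system: NIH/3T3 fibroblasts plus reporter T. cruzi. Amount: NIH/3T3 cells, 5,000 per well. Buffer or medium: DMEM, 2% fetal bovine serum. Doses: compound pinned at 50 nL/well, DMSO. Schedule: ≥90 h infection period, 3 h prior cell attachment. Signal: luminescent β-galactosidase signal after 60 min lysis. Read-out: parasite load inhibition, %.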
Calb FLC: C. albicans growth modulation with fluconazole; actives 0.57% (n = 300,000); C. albicans CaCi-2 + fluconazole, Alamar Blue growth, 48 h; growth inhibition, % (test concentration not listed); AID 1979;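 active = growth inhibition above about 58% in most replicates, limit read from the data, passing the limit was not always enough; inconclusive = exactly half the replicates above a set limit; inactive = most replicates below a set limit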;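 note: all wells also contain fluconazole at 8 µg/ml as a sub-toxic cotreatment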
Beta cell apopt: blocks beta cell apoptosis. INS-1E cytokine-induced death, ATP luminescence, 48 h; percent of positive-control rescue, neutral wells zero. protection from apoptosis, % (concentration not given with the values). actives 0.8% (n = 300,000). AID 435005;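 active = Every replicate reaches about 75%, or at least half do and their mean reaches it too, limit read from the data; inconclusive = At least half of replicates reach the limit but their mean does not; inactive = Under half of replicates reach the limit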;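 note: higher means more ATP so stronger rescue from cytokine killing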
CSC inhib: cancer stem cell inhibition; inhibition, % at 7.5 µM; actives 1.1% (n = 300,000); cancer stem cell-like cells viability, luminescence; AID 2717; in the data active = inhibition above about 75%; inconclusive = no clear call, values can overlap the other calls; tested in HMLE shEcad cells
Mdm2 MdmX PPI: inhibitors of human Mdm2/MdmX interaction; O15151+Q00987; SaOS-2 split-luciferase Mdm2/MdmX complementation, luminescence; inhibition, % at 8 µM; actives 3% (n = 330,000); AID 485346;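 active = inhibition of at least 50% at 8 µM in the primary screen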
SKKanGAS inh: inhibitors of SKKanGAS S. pyogenes growth in kanamycin (SK-promoter or general growth effect); BacTiter-Glo, 6 h; inhibition, % at 7.5 µM; actives 1.3% (n = 300,000);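 active = mean replicate score, as percent of positive control median, at least 50; inconclusive = mean below 50 but one replicate at or above 50; inactive = mean and every replicate below 50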;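 note: strain carries kanamycin resistance gene driven by streptokinase promoter and grows in 40 µg/ml kanamycin; loss of luminescence reflects streptokinase promoter inhibition or plain growth inhibition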
Hits are given with their value; 0 = inactive; ? = inconclusive; - = no result shown.

SMILES	T cruzi repl	Calb FLC	Beta cell apopt	CSC inhib	Mdm2 MdmX PPI	SKKanGAS inh
COc1ccccc1CNC(=O)CS(=O)(=O)c1ccc(C)cc1	0	0	0	0	0	0
O=C(CSc1nnc(COc2ccc(Cl)cc2)o1)N1CCCC1	0	0	0	-	0	0
COc1ccc(/C=C/C(=O)NCCc2ccc(OC)c(OC)c2)cc1	0	0	0	0	0	0
Cc1cccc(Oc2nc(-c3ccccn3)nc3ccccc23)c1	0	0	80.6	0	0	98.4
CCCCn1c(NS(=O)(=O)c2ccccc2)c(S(=O)(=O)c2ccc(C)cc2)c2nc3ccccc3nc21	0	0	85.7	0	-	73.0
CC(C)Oc1ccc(C(=O)Nc2ccc(Cl)c(S(=O)(=O)Nc3ccc(Cl)cc3)c2)cc1	0	0	0	0	0	110
CC(=O)Nc1ccc(OCCC[n+]2ccccc2)cc1	0	0	0	0	0	0
O=C(NCC1CCCCC1)c1cc(Br)ccc1Cl	0	0	0	0	0	0
CC(C)[C@@H](C(=O)NC1CCN(Cc2ccccc2)CC1)N1C(=O)N2CCc3c([nH]c4ccccc34)[C@@]2(C)C1=O	?	0	0	0	0	0
CC(=O)N1CC(C)Oc2ccc(S(=O)(=O)NC(CC(=O)O)c3ccccc3)cc21 (stereo unspecified)	0	0	0	0	0	0
CCN1CCN(c2ccc(S(=O)(=O)N3CCCCC3)cc2NC(=O)c2ccc(C)o2)CC1	55	0	0	0	0	0
O=C(O)CN1C(=O)/C(=C\c2cc(Br)ccc2OCc2ccccc2F)SC1=S	0	0	0	0	0	68
Cc1ccc(NC(=O)CC(=O)Nc2ccc(C)c(C)c2)cc1C	0	0	0	-	0	0
Cc1ccccc1CC(=O)N1CC(C)OC(C)C1 (stereo unspecified)	0	0	0	0	0	0
CCOc1ccc(-c2cc(C(=O)N/N=C/c3cccnc3)c3ccccc3n2)cc1	0	0	0	0	0	0
c1ccc(-c2ccc3[nH]ccc3c2)cc1	-	-	0	0	0	-
Cc1cc(C(=O)NC2CCCN(Cc3ccc(Cl)cc3)C2)n(C)n1 (stereo unspecified)	0	0	0	0	0	0
O=c1cc(C(F)(F)F)[nH]c2c(OC(F)(F)F)cccc12	0	0	0	79.0	0	0
COc1ccc(/C=N\NC(=O)c2cc(O)c(O)c(O)c2)cc1CN1CCN(c2ccc(F)cc2)CC1	0	99	0	0	-	0
Fc1cccc(/C=N/Nc2nncc3ccccc23)c1	0	0	0	0	0	0
COc1ccc(OC)c(-c2cc(C3CCN(c4ncccc4[N+](=O)[O-])CC3)[nH]n2)c1	0	0	0	-	0	57.1
O=C(NN1CC(C(=O)OCc2ccc(Br)cc2)CC1=O)c1ccccc1 (stereo unspecified)	0	0	0	0	0	0
c1ccc(Cc2nc3ccccc3[nH]2)cc1	0	-	0	0	0	0
CS(=O)(=O)c1ccc(Cl)c(NC(=O)CNC(=O)c2ccc3c(c2)OCO3)c1	-	-	0	0	0	-
COc1ccc2ccccc2c1/C=N/NC(=O)c1nnn(-c2nonc2N)c1C(C)C	0	?	0	0	0	0
SMILES	T cruzi repl	Calb FLC	Beta cell apopt	CSC inhib	Mdm2 MdmX PPI	SKKanGAS inh
CN(C)CCCNC(=O)c1ccccn1	0	0	0	0	0	0
Cc1occc(=O)c1OC(=O)Nc1ccc(Cl)c(Cl)c1	-	-	105.7	0	-	-
COc1ccccc1N1CCN(C(=O)CCC(=O)Nc2nnc(C(C)C)s2)CC1	0	0	-	0	0	0
C/C(N)=C(/C#N)C(=O)CSc1nc2cc(Cl)ccc2c(=O)n1Cc1ccco1	59	0	0	0	0	61
O=C(N/N=C/c1ccc(-c2ccc(Br)cc2)o1)c1ccc2c(c1)OCO2	74.2	0	0	0	0	0
CN=C(Nc1cc(Cl)ccc1Cl)SC1CC(=O)N(c2ccc(C(=O)OC)cc2)C1=O (stereo unspecified)	0	0	0	0	0	52
Cc1ccc(C(CNS(=O)(=O)c2ccc([N+](=O)[O-])cc2)N2CCN(C)CC2)cc1 (stereo unspecified)	58	0	0	0	0	0
CCn1c(NC(=S)Nc2ccccc2)nc2ccccc21	65	0	-	0	0	0
COc1ccc(Cl)cc1NC(=O)CSC1=NN2CCCC(=O)N=C2S1	0	0	0	-	0	0
